Several values for one entry are separate records, joined by “and”; a condition that tells them apart may be missing. Identical values can stand only once.
Tested on: Fibroblast
Experiment: Multiplex assay against human fibroblast
Type: toxicity, cell-based
Outline: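 Live cells were stained at seeding with Hoechst33342, BioTracker Green Microtubule Cytoskeleton Dye, MitoTracker Red and Annexin V Alexa Fluor 680, then imaged on a CQ1 microscope at 37°C and 5% CO2 after compound addition. CellPathfinder machine-learning gating split cells into Hoechst high-intensity objects or normal cells. Normal cells were split into healthy, pyknosed or fragmented nuclei, and pyknosed cells into mitotic or apoptotic. Tubulin, mitochondrial-mass and membrane-permeability phenotypes are per cents of healthy-nucleus cells.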

[1] = 12 h, 1 µM, compound concentration 1 uM, replicate 1
[2] = 12 h, 1 µM, compound concentration 1 uM, replicate 2
[3] = 12 h, 10 µM, compound concentration 10 uM, replicate 1
[4] = 12 h, 10 µM, compound concentration 10 uM, replicate 2
[5] = 24 h, 1 µM, compound concentration 1 uM, replicate 1
[6] = 24 h, 1 µM, compound concentration 1 uM, replicate 2
[7] = 24 h, 10 µM, compound concentration 10 uM, replicate 1
[8] = 24 h, 10 µM, compound concentration 10 uM, replicate 2
[9] = 48 h, 1 µM, compound concentration 1 uM, replicate 1
[10] = 48 h, 1 µM, compound concentration 1 uM, replicate 2
[11] = 48 h, 10 µM, compound concentration 10 uM, replicate 1
[12] = 48 h, 10 µM, compound concentration 10 uM, replicate 2

**Q.** What does the source list for `COc1cc(Nc2nccc(-c3cnn4nc(OC)ccc34)n2)cc(C(F)(F)F)c1`?
**A.** Population Apoptotic (%) [1]: 42%; Population Fragmented Nuclei (%) [1]: 22%; Population Healthy Nuclei (%) [1]: 47%; Population Hoechst High Intensity Objects (%) [1]: 21%; Population Membrane Permeable-Phenotype (%) [1]: 25%; Population Mitochondria Different-Phenotype (%) [1]: 6%; Population Mitotic Cells (%) [1]: 57%; Population Normal (%) [1]: 78%; Population Pyknosed Nuclei (%) [1]: 30%; Population Tubulin-Different-Phenotype (%) [1]: 43%; Total Cell Count [1]: 87; Population Apoptotic (%) [2]: 50%; Population Fragmented Nuclei (%) [2]: 8%; Population Healthy Nuclei (%) [2]: 86%; Population Hoechst High Intensity Objects (%) [2]: 3%; Population Membrane Permeable-Phenotype (%) [2]: 2%; Population Mitochondria Different-Phenotype (%) [2]: 16%; Population Mitotic Cells (%) [2]: 50%; Population Normal (%) [2]: 96%; Population Pyknosed Nuclei (%) [2]: 5%; Population Tubulin-Different-Phenotype (%) [2]: 16%; Total Cell Count [2]: 44; Population Apoptotic (%) [3]: 57%; Population Fragmented Nuclei (%) [3]: 66%; Population Healthy Nuclei (%) [3]: 15%; Population Hoechst High Intensity Objects (%) [3]: 48%; Population Membrane Permeable-Phenotype (%) [3]: 13%; Population Mitochondria Different-Phenotype (%) [3]: 13%; Population Mitotic Cells (%) [3]: 42%; Population Normal (%) [3]: 51%; Population Pyknosed Nuclei (%) [3]: 17%; Population Tubulin-Different-Phenotype (%) [3]: 47%; Total Cell Count [3]: 283; Population Apoptotic (%) [4]: 33%; Population Fragmented Nuclei (%) [4]: 27%; Population Healthy Nuclei (%) [4]: 61%; Population Hoechst High Intensity Objects (%) [4]: 34%; Population Membrane Permeable-Phenotype (%) [4]: 3%; Population Mitochondria Different-Phenotype (%) [4]: 6%; Population Mitotic Cells (%) [4]: 66%; Population Normal (%) [4]: 65%; Population Pyknosed Nuclei (%) [4]: 11%; Population Tubulin-Different-Phenotype (%) [4]: 15%; Total Cell Count [4]: 82; Population Apoptotic (%) [5]: 75%; Population Fragmented Nuclei (%) [5]: 22%; Population Healthy Nuclei (%) [5]: 50%; Population Hoechst High Intensity Objects (%) [5]: 19%; Population Membrane Permeable-Phenotype (%) [5]: 8%; Population Mitochondria Different-Phenotype (%) [5]: 10%; Population Mitotic Cells (%) [5]: 25%; Population Normal (%) [5]: 80%; Population Pyknosed Nuclei (%) [5]: 27%; Population Tubulin-Different-Phenotype (%) [5]: 32%; Total Cell Count [5]: 92; Population Apoptotic (%) [6]: 45%; Population Fragmented Nuclei (%) [6]: 10%; Population Healthy Nuclei (%) [6]: 77%; Population Hoechst High Intensity Objects (%) [6]: 2%; Population Membrane Permeable-Phenotype (%) [6]: 4%; Population Mitotic Cells (%) [6]: 54%; Population Normal (%) [6]: 97%; Population Pyknosed Nuclei (%) [6]: 12%; Population Tubulin-Different-Phenotype (%) [6]: 19%; Total Cell Count [6]: 43; Population Apoptotic (%) [7]: 46%; Population Fragmented Nuclei (%) [7]: 57%; Population Healthy Nuclei (%) [7]: 21%; Population Hoechst High Intensity Objects (%) [7]: 54%; Population Membrane Permeable-Phenotype (%) [7]: 23%; Population Mitochondria Different-Phenotype (%) [7]: 11%; Population Mitotic Cells (%) [7]: 53%; Population Normal (%) [7]: 45%; Population Pyknosed Nuclei (%) [7]: 21%; Population Tubulin-Different-Phenotype (%) [7]: 42%; Total Cell Count [7]: 273; Population Apoptotic (%) [8]: 50%; Population Fragmented Nuclei (%) [8]: 26%; Population Healthy Nuclei (%) [8]: 56%; Population Hoechst High Intensity Objects (%) [8]: 29%; Population Membrane Permeable-Phenotype (%) [8]: 0%; Population Mitochondria Different-Phenotype (%) [8]: 23%; Population Mitotic Cells (%) [8]: 50%; Population Normal (%) [8]: 70%; Population Pyknosed Nuclei (%) [8]: 17%; Population Tubulin-Different-Phenotype (%) [8]: 11%; Total Cell Count [8]: 90; Population Apoptotic (%) [9]: 64%; Population Fragmented Nuclei (%) [9]: 32%; Population Healthy Nuclei (%) [9]: 50%; Population Hoechst High Intensity Objects (%) [9]: 11%; Population Mitochondria Different-Phenotype (%) [9]: 0%; Population Mitotic Cells (%) [9]: 35%; Population Normal (%) [9]: 88%; Population Pyknosed Nuclei (%) [9]: 17%; Population Tubulin-Different-Phenotype (%) [9]: 21%; Total Cell Count [9]: 92; Population Apoptotic (%) [10]: 66%; Population Fragmented Nuclei (%) [10]: 39%; Population Healthy Nuclei (%) [10]: 56%; Population Hoechst High Intensity Objects (%) [10]: 10%; Population Membrane Permeable-Phenotype (%) [10]: 17%; Population Mitochondria Different-Phenotype (%) [10]: 4%; Population Mitotic Cells (%) [10]: 33%; Population Normal (%) [10]: 89%; Population Pyknosed Nuclei (%) [10]: 4%; Population Tubulin-Different-Phenotype (%) [10]: 29%; Total Cell Count [10]: 82; Population Apoptotic (%) [11]: 69%; Population Fragmented Nuclei (%) [11]: 69%; Population Healthy Nuclei (%) [11]: 21%; Population Hoechst High Intensity Objects (%) [11]: 51%; Population Membrane Permeable-Phenotype (%) [11]: 10%; Population Mitochondria Different-Phenotype (%) [11]: 6%; Population Mitotic Cells (%) [11]: 30%; Population Normal (%) [11]: 48%; Population Pyknosed Nuclei (%) [11]: 9%; Population Tubulin-Different-Phenotype (%) [11]: 56%; Total Cell Count [11]: 291; Population Apoptotic (%) [12]: 50%; Population Fragmented Nuclei (%) [12]: 39%; Population Healthy Nuclei (%) [12]: 59%; Population Hoechst High Intensity Objects (%) [12]: 26%; Population Membrane Permeable-Phenotype (%) [12]: 4%; Population Mitochondria Different-Phenotype (%) [12]: 8%; Population Mitotic Cells (%) [12]: 50%; Population Normal (%) [12]: 73%; Population Pyknosed Nuclei (%) [12]: 1%; Population Tubulin-Different-Phenotype (%) [12]: 40%; Total Cell Count [12]: 205

**Q.** For `CN(c1ccccc1CNc1nc(Nc2ccc3c(c2)CC(=O)N3)ncc1C(F)(F)F)S(C)(=O)=O`, which “Population Apoptotic (%)” value [3] is on record?
**A.** The value was 77% and 66%.

**Q.** What about the “Population Fragmented Nuclei (%)” value [3] of the same compound?
**A.** The value was 25% and 30%.

**Q.** What about the “Population Healthy Nuclei (%)” value [3] of the same compound?
**A.** The value was 60% and 55%.

**Q.** What about the “Population Hoechst High Intensity Objects (%)” value [3] of the same compound?
**A.** The value was 16% and 14%.

**Q.** What about the “Population Mitotic Cells (%)” value [3] of the same compound?
**A.** The value was 22% and 33%.

**Q.** What about the “Population Normal (%)” value [3] of the same compound?
**A.** Its value is 83% and 85%.

**Q.** And the “Population Pyknosed Nuclei (%)” value [3]?
**A.** The value was 13% and 14%.

**Q.** What about the “Total Cell Count” value [3] of the same compound?
**A.** The value was 189 and 148.

**Q.** And the “Population Fragmented Nuclei (%)” value [4]?
**A.** The value was 56% and 49%.

**Q.** What about the “Population Healthy Nuclei (%)” value [4] of the same compound?
**A.** Its value is 38% and 25%.

**Q.** And the “Population Hoechst High Intensity Objects (%)” value [4]?
**A.** Its value is 39% and 31%.

**Q.** What about the “Population Mitochondria Different-Phenotype (%)” value [4] of the same compound?
**A.** Its value is 5% and 14%.

**Q.** And the “Population Mitotic Cells (%)” value [4]?
**A.** Its value is 100% and 64%.

**Q.** What about the “Population Normal (%)” value [4] of the same compound?
**A.** Its value is 60% and 68%.

**Q.** What about the “Total Cell Count” value [4] of the same compound?
**A.** The value was 83 and 80.

**Q.** What about the “Population Apoptotic (%)” value [7] of the same compound?
**A.** The value was 70% and 91%.

**Q.** What about the “Population Fragmented Nuclei (%)” value [7] of the same compound?
**A.** The value was 26% and 36%.

**Q.** And the “Population Healthy Nuclei (%)” value [7]?
**A.** The value was 55% and 54%.

**Q.** And the “Population Hoechst High Intensity Objects (%)” value [7]?
**A.** Its value is 14% and 18%.

**Q.** And the “Population Membrane Permeable-Phenotype (%)” value [7]?
**A.** The value was 11%.

**Q.** And the “Population Normal (%)” value [7]?
**A.** The value was 85% and 81%.

**Q.** And the “Population Pyknosed Nuclei (%)” value [7]?
**A.** Its value is 18% and 9%.

**Q.** What about the “Total Cell Count” value [7] of the same compound?
**A.** Its value is 176 and 163.

**Q.** What about the “Population Fragmented Nuclei (%)” value [8] of the same compound?
**A.** The value was 43% and 49%.

**Q.** What about the “Population Healthy Nuclei (%)” value [8] of the same compound?
**A.** Its value is 47% and 28%.

**Q.** And the “Population Hoechst High Intensity Objects (%)” value [8]?
**A.** Its value is 36% and 30%.

**Q.** And the “Population Membrane Permeable-Phenotype (%)” value [8]?
**A.** Its value is 18% and 20%.

**Q.** And the “Population Mitochondria Different-Phenotype (%)” value [8]?
**A.** Its value is 13% and 26%.

**Q.** And the “Population Normal (%)” value [8]?
**A.** Its value is 63% and 69%.

**Q.** And the “Population Pyknosed Nuclei (%)” value [8]?
**A.** The value was 8% and 22%.

**Q.** What about the “Total Cell Count” value [8] of the same compound?
**A.** Its value is 73 and 76.
